Values after ≈ are worked out from the molar mass of the structure shown. Active and inactive are the calls of the source. The rule behind the calls is not given here.
How the values were obtained:
[1] = Inhibition of Mycobacterium tuberculosis Rv3273 beta-carbonic anhydrase by stopped flow assay
Method in brief: (§1)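 Recombinant mtCA enzyme. CO2 hydration was followed by stopped-flow with phenol red indicator (0.02 mM) read at 557 nm, in 20 mM Hepes pH 7.5 with 20 mM Na2SO4, over 10–100 s. CO2 was 1.7–17 mM. Inhibitor was diluted in water and preincubated with enzyme 15 min at room temperature. Uncatalyzed rate subtracted; three determinations.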

[2] = test system: Mycobacterium tuberculosis; test: Antimicrobial activity against Mycobacterium tuberculosis H37Rv assessed as growth inhibition at < /= 25 ug/ml after 7 days by serial twofold dilution method; type: functional, organism-based
Method in brief: (§2)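 Broth microdilution against H37Rv in Middlebrook 7H9-ADS-G, with 0.05% Tween 80. Compounds from DMSO stock (10 mg/ml), twofold serial dilution on plate. Inoculum is a 1/25 dilution of a mid-log suspension (McFarland 1.0), ~10⁶ CFU per well. Rifampicin control; growth and sterility controls. Incubated 37 °C for 7 days. Growth read visually by turbidity; run in duplicate.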

[3] = Inhibition of Mycobacterium tuberculosis Rv1284 beta-carbonic anhydrase by stopped flow assay; method in brief: as §1
[4] = test system: Mycobacterium tuberculosis; test: Antimicrobial activity against Mycobacterium tuberculosis H37Rv after 30 days; type: functional
Method in brief: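 M. tuberculosis H37Rv, fresh culture, ~1 × 10³ CFU plated onto solid Middlebrook 7H11 with ADS (1/10 v/v) and glycerol (1% v/v). Compound added to molten medium in wells at chosen concentrations. Incubated 37 °C for 30 days, then inspected visually. MIC99.9% taken as the concentration giving 99.9% reduction in cell counts.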

[5] = test system: Mycobacterium tuberculosis; test: Antimicrobial activity against Mycobacterium tuberculosis H37Rv assessed as growth inhibition at 50 ug/ml after 7 days by serial twofold dilution method; type: functional, organism-based; method in brief: as §2
[6] = Inhibition of Mycobacterium tuberculosis Rv3588c beta-carbonic anhydrase by stopped flow assay; method in brief: as §1
[7] = test system: Mycobacterium tuberculosis; test: Antimicrobial activity against Mycobacterium tuberculosis H37Rv assessed as growth inhibition at 100 ug/ml after 7 days by serial twofold dilution method; type: functional, organism-based; method in brief: as §2

Row | Structure (SMILES) | Ki [1] [µM] | growth inhibition (GI) [2] | Ki [3] [µM] | MIC [4] [µg/mL] | growth inhibition (GI) [5] | Ki [6] [µM] | growth inhibition (GI) [7]
1 | CC(=O)OC[C@H]1O[C@@H](CC(=O)/C=C/c2ccc(O)cc2)[C@H](OC(C)=O)[C@@H](OC(C)=O)[C@@H]1OC(C)=O | 13.1 | inactive | 2.9 | > 100 | Active | 0.35 | Active
2 | Oc1ccccc1 [PHENOL] | 79 |  | 64 |  |  |  | 
3 | CC(=O)OC[C@H]1O[C@@H](CC(=O)/C=C/c2cccc(O)c2)[C@H](OC(C)=O)[C@@H](OC(C)=O)[C@@H]1OC(C)=O | 19 | inactive | 2.1 | 3.12 (≈ 6.35 µM) | Active | 0.64 | Active
4 | O=C(/C=C/c1ccc(O)cc1)C[C@@H]1O[C@H](CO)[C@@H](O)[C@H](O)[C@H]1O | 4.13 | inactive | 0.93 |  | Active | 0.13 | Active
5 | CC(=O)OC[C@H]1O[C@@H](CC(=O)/C=C/c2cccc(O)c2)[C@H](OC(C)=O)[C@@H](OC(C)=O)[C@H]1OC(C)=O | 15.6 | inactive | 3.8 |  | inactive | 0.87 | inactive
6 | O=C(/C=C/c1cccc(O)c1)C[C@@H]1O[C@H](CO)[C@H](O)[C@H](O)[C@H]1O | 3.25 | inactive | 1.16 | 100 (≈ 308 µM) | Active | 0.51 | Active
7 | O=C(/C=C/c1cccc(O)c1)C[C@@H]1O[C@H](CO)[C@@H](O)[C@H](O)[C@H]1O | 6.21 | inactive | 0.14 |  | inactive | 0.24 | inactive
8 | CC(=O)OC[C@H]1O[C@@H](CC(=O)/C=C/c2ccc(O)cc2)[C@H](OC(C)=O)[C@@H](OC(C)=O)[C@H]1OC(C)=O | 12 | inactive | 4.5 |  | inactive | 1.15 | inactive
9 | O=C(/C=C/c1ccc(O)cc1)C[C@@H]1O[C@H](CO)[C@H](O)[C@H](O)[C@H]1O | 4.13 | inactive | 4.5 |  | inactive | 0.94 | inactive

Reference: ChEMBL document CHEMBL2321821, “Inhibition of the β-carbonic anhydrases from Mycobacterium tuberculosis with C-cinnamoyl glycosides: identification of the first inhibitor with anti-mycobacterial activity” (Bioorg Med Chem Lett, 2013)
